Measured values as given in ChEMBL document CHEMBL1806473, “Structure-based optimization of click-based histone deacetylase inhibitors” (Eur J Med Chem, 2011).

How the values were obtained:
Histone deacetylase = assay: Inhibition of HDAC in human HeLa cells using Ac-Arg-Gly-Lys(Ac)-AMC as fluorescent substrate after 20 mins by fluorescence assay; assay type: cell-based
MOLT-4 [1] = assay: Antiproliferative activity against human MOLT4 cells by SRB assay; assay type: functional
How it was run: (§1)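 Tested in the NCI in vitro human tumor cell line screen, run by the National Cancer Institute. Each compound was given at five concentrations (100, 10, 1.0, 0.1 and 0.01 μM). GI50 is the drug concentration that reduces growth of treated cells to half that of control cells during drug incubation, judged from the SRB signal.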

RPMI-8226 [2] = assay: Antiproliferative activity against human RPMI8226 cells by SRB assay; assay type: functional; how it was run: as §1
SR [3] = assay: Antiproliferative activity against human SR cells by SRB assay; assay type: functional
How it was run: (§2)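 Cell growth was tested in the NIH in vitro disease-oriented human tumor cell line screen, which NCI ran for these compounds. Compounds were tested at five concentrations (100, 10, 1.0, 0.1 and 0.01 μM), and growth was read by SRB signal. GI50 is the drug concentration that reduces growth of treated cells to half that of control cells during drug incubation.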

EKVX [4] = assay: Antiproliferative activity against human EKVX cells by SRB assay; assay type: functional; how it was run: as §1
HOP-62 [5] = assay: Antiproliferative activity against human HOP62 cells by SRB assay; assay type: functional; how it was run: as §1
NCI-H226 [6] = assay: Antiproliferative activity against human NCI-H226 cells by SRB assay; assay type: functional; how it was run: as §1
NCI-H23 [7] = assay: Antiproliferative activity against human NCI-H23 cells by SRB assay; assay type: functional; how it was run: as §1
NCI-H322M = assay: Antiproliferative activity against human NCI-H322M cells by SRB assay; assay type: functional; how it was run: as §1
NCI-H460 [8] = assay: Antiproliferative activity against human NCI-H460 cells by SRB assay; assay type: functional; how it was run: as §1
NCI-H522 [9] = assay: Antiproliferative activity against human NCI-H522 cells by SRB assay; assay type: functional; how it was run: as §1
HT-29 [10] = assay: Antiproliferative activity against human HT-29 cells by SRB assay; assay type: functional; how it was run: as §1
KM12 = assay: Antiproliferative activity against human KM12 cells by SRB assay; assay type: functional; how it was run: as §1
SF-268 = assay: Antiproliferative activity against human SF268 cells by SRB assay; assay type: functional; how it was run: as §1
SF-295 = assay: Antiproliferative activity against human SF295 cells by SRB assay; assay type: functional; how it was run: as §1
SF-539 [11] = assay: Antiproliferative activity against human SF539 cells by SRB assay; assay type: functional; how it was run: as §1
U-251 = assay: Antiproliferative activity against human U251 cells by SRB assay; assay type: functional; how it was run: as §2
Malme-3M [12] = assay: Antiproliferative activity against human MALME-3M cells by SRB assay; assay type: functional; how it was run: as §1
M14 [13] = assay: Antiproliferative activity against human M14 cells by SRB assay; assay type: functional; how it was run: as §1
MDA-MB-435 = assay: Antiproliferative activity against human MDA-MB-435 cells by SRB assay; assay type: functional; how it was run: as §1
SK-MEL-5 = assay: Antiproliferative activity against human SK-MEL-5 cells by SRB assay; assay type: functional; how it was run: as §1
UACC-62 [14] = assay: Antiproliferative activity against human UACC62 cells by SRB assay; assay type: functional; how it was run: as §2
IGROV-1 [15] = assay: Antiproliferative activity against human IGROV1 cells by SRB assay; assay type: functional; how it was run: as §1
OVCAR-3 = assay: Antiproliferative activity against human OVCAR3 cells by SRB assay; assay type: functional; how it was run: as §1
OVCAR-5 = assay: Antiproliferative activity against human OVCAR5 cells by SRB assay; assay type: functional; how it was run: as §1
SK-OV-3 [16] = assay: Antiproliferative activity against human SKOV3 cells by SRB assay; assay type: functional; how it was run: as §1
ACHN [17] = assay: Antiproliferative activity against human ACHN cells by SRB assay; assay type: functional; how it was run: as §1
PC-3 = assay: Antiproliferative activity against human PC3 cells by SRB assay; assay type: functional; how it was run: as §1
MCF7 [18] = assay: Antiproliferative activity against human MCF7 cells by SRB assay; assay type: functional; how it was run: as §1
MDA-MB-231 = assay: Antiproliferative activity against human MDA-MB-231 cells by SRB assay; assay type: functional; how it was run: as §1
[19] = Antiproliferative activity against human Hs 578T cells by SRB assay; assay type: functional; how it was run: as §1
BT-549 [20] = assay: Antiproliferative activity against human BT549 cells by SRB assay; assay type: functional; how it was run: as §1
HL-60(TB) = assay: Cytotoxicity against human HL-60(TB) cells; assay type: cell-based
K562 = assay: Cytotoxicity against human K562 cells; assay type: cell-based
MOLT-4 [21] = assay: Cytotoxicity against human MOLT4 cells; assay type: cell-based
RPMI-8226 [22] = assay: Cytotoxicity against human RPMI8226 cells; assay type: cell-based
How it was run: (§3)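 Tested in the NCI in vitro disease-oriented human tumour cell line screen, with screening performed by NCI. Growth was read by SRB signal over the drug incubation period at five concentrations: 100, 10, 1.0, 0.1 and 0.01 μM. GI50 is the concentration that reduces growth of treated cells to half that of control cells.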

SR [23] = assay: Cytotoxicity against human SR cells; assay type: cell-based
How it was run: (§4)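 Screened by NCI in its in vitro disease-oriented human tumour cell line panel. Compounds tested at five concentrations (100, 10, 1.0, 0.1 and 0.01 μM). Growth read by sulforhodamine B (SRB) signal. GI50 is the concentration reducing growth of treated cells to half that of control cells during the drug incubation.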

A549 = assay: Cytotoxicity against human A549 cells; assay type: cell-based; how it was run: as §3
EKVX [24] = assay: Cytotoxicity against human EKVX cells; assay type: cell-based; how it was run: as §3
HOP-62 [25] = assay: Cytotoxicity against human HOP62 cells; assay type: cell-based; how it was run: as §3
NCI-H226 [26] = assay: Cytotoxicity against human NCI-H226 cells; assay type: cell-based
NCI-H23 [27] = assay: Cytotoxicity against human NCI-H23 cells; assay type: cell-based
NCI-H460 [28] = assay: Cytotoxicity against human NCI-H460 cells; assay type: cell-based
NCI-H522 [29] = assay: Cytotoxicity against human NCI-H522 cells; assay type: cell-based; how it was run: as §3
HCT-15 = assay: Cytotoxicity against human HCT15 cells; assay type: cell-based; how it was run: as §3
HT-29 [30] = assay: Cytotoxicity against human HT-29 cells; assay type: cell-based; how it was run: as §3
SF-539 [31] = assay: Cytotoxicity against human SF539 cells; assay type: cell-based; how it was run: as §3
SNB-75 = assay: Cytotoxicity against human SNB75 cells; assay type: cell-based; how it was run: as §4
LOX IMVI = assay: Cytotoxicity against human LOXIMVI cells; assay type: cell-based
Malme-3M [32] = assay: Cytotoxicity against human MALME-3M cells; assay type: cell-based; how it was run: as §3
M14 [33] = assay: Cytotoxicity against human M14 cells; assay type: cell-based
SK-MEL-2 = assay: Cytotoxicity against human SK-MEL-2 cells; assay type: cell-based; how it was run: as §3
UACC-62 [34] = assay: Cytotoxicity against human UACC62 cells; assay type: cell-based; how it was run: as §4
IGROV-1 [35] = assay: Cytotoxicity against human IGROV1 cells; assay type: cell-based
SK-OV-3 [36] = assay: Cytotoxicity against human SKOV3 cells; assay type: cell-based
786-0 = assay: Cytotoxicity against human 786-0 cells; assay type: cell-based
ACHN [37] = assay: Cytotoxicity against human ACHN cells; assay type: cell-based
CAKI-1 = assay: Cytotoxicity against human Caki1 cells; assay type: cell-based
RXF 393 = assay: Cytotoxicity against human RXF393 cells; assay type: cell-based; how it was run: as §3
SN12C = assay: Cytotoxicity against human SN12C cells; assay type: cell-based; how it was run: as §4
DU-145 = assay: Cytotoxicity against human DU145 cells; assay type: cell-based; how it was run: as §3
MCF7 [38] = assay: Cytotoxicity against human MCF7 cells; assay type: cell-based
[39] = Cytotoxicity against human Hs 578T cells; assay type: cell-based
BT-549 [40] = assay: Cytotoxicity against human BT549 cells; assay type: cell-based
T47D = assay: Cytotoxicity against human T47D cells; assay type: cell-based; how it was run: as §4

CC(/C=C/c1ccccc1)n1cc(/C=C/C(=O)NO)nn1 (stereo not given)
IC50 (Histone deacetylase): 62 nM | GI50 (MOLT-4 [1]): 377 nM | GI50 (RPMI-8226 [2]): 407 nM | GI50 (SR [3]): 385 nM | GI50 (EKVX [4]): 2090 nM | GI50 (HOP-62 [5]): 1340 nM | GI50 (NCI-H226 [6]): 2350 nM | GI50 (NCI-H23 [7]): 1250 nM | GI50 (NCI-H322M): 1280 nM | GI50 (NCI-H460 [8]): 612 nM | GI50 (NCI-H522 [9]): 173 nM | GI50 (HT-29 [10]): 325 nM | GI50 (KM12): 1290 nM | GI50 (SF-268): 1510 nM | GI50 (SF-295): 1060 nM | GI50 (SF-539 [11]): 934 nM | GI50 (U-251): 777 nM | GI50 (Malme-3M [12]): 279 nM | GI50 (M14 [13]): 777 nM | GI50 (MDA-MB-435): 440 nM | GI50 (SK-MEL-5): 573 nM | GI50 (UACC-62 [14]): 524 nM | GI50 (IGROV-1 [15]): 564 nM | GI50 (OVCAR-3): 1130 nM | GI50 (OVCAR-5): 488 nM | GI50 (SK-OV-3 [16]): 1170 nM | GI50 (ACHN [17]): 765 nM | GI50 (PC-3): 890 nM | GI50 (MCF7 [18]): 1160 nM | GI50 (MDA-MB-231): 1380 nM | GI50 [19]: 692 nM | GI50 (BT-549 [20]): 2110 nM | LC50 (HL-60(TB)): > 100000 nM | LC50 (K562): > 100000 nM | LC50 (MOLT-4 [21]): > 100000 nM | LC50 (RPMI-8226 [22]): > 100000 nM | LC50 (SR [23]): > 100000 nM | LC50 (A549): > 100000 nM | LC50 (EKVX [24]): > 100000 nM | LC50 (HOP-62 [25]): 48200 nM | LC50 (NCI-H226 [26]): 71400 nM | LC50 (NCI-H23 [27]): 6610 nM | LC50 (NCI-H460 [28]): 42700 nM | LC50 (NCI-H522 [29]): 3620 nM | LC50 (HCT-15): 42800 nM | LC50 (HT-29 [30]): 33900 nM | LC50 (SF-539 [31]): 4610 nM | LC50 (SNB-75): 33900 nM | LC50 (LOX IMVI): 4120 nM | LC50 (Malme-3M [32]): 51900 nM | LC50 (M14 [33]): 9080 nM | LC50 (SK-MEL-2): 37000 nM | LC50 (UACC-62 [34]): 7990 nM | LC50 (IGROV-1 [35]): 5740 nM | LC50 (SK-OV-3 [36]): 21800 nM | LC50 (786-0): 9030 nM | LC50 (ACHN [37]): 5860 nM | LC50 (CAKI-1): 34700 nM | LC50 (RXF 393): > 100000 nM | LC50 (SN12C): > 100000 nM | LC50 (DU-145): > 100000 nM | LC50 (MCF7 [38]): > 100000 nM | LC50 [39]: > 100000 nM | LC50 (BT-549 [40]): > 100000 nM | LC50 (T47D): 7630 nM
